Experimental data as given in ChEMBL document CHEMBL1157410, “7-aryl 1,5-dihydro-benzo[e][1,4]oxazepin-2-ones and analogs as non-steroidal progesterone receptor antagonists” (Bioorg Med Chem, 2008).
The source made the active and inactive calls. The rule behind the calls is not given here.

Columns and labels:
[1] = target: T1, Estrogen receptor (Homo sapiens) (UniProt P03372); assay: Antagonist activity at cloned estrogen receptor-ligand binding domain expressed in african green monkey COS7 cells by GAL4 luciferase reporter assay upto 10 uM; format: cell-based; details: COS-7
T1 sequence (whole entry): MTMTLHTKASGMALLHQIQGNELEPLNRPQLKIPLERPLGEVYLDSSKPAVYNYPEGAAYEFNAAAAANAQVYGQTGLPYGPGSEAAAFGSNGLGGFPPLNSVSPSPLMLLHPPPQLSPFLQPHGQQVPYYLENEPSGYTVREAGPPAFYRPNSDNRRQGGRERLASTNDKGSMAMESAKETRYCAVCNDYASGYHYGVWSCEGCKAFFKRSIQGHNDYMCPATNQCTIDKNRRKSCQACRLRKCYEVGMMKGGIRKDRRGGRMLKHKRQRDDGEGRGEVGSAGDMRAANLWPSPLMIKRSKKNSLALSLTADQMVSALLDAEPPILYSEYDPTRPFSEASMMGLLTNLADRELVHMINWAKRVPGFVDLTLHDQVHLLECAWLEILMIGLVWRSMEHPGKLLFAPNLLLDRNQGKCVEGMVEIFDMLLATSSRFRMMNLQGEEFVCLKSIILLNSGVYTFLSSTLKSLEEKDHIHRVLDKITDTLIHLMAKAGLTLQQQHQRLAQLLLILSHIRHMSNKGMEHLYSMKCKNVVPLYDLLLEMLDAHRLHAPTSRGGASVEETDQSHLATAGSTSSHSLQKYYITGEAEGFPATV
Summary of the method: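 COS-7 cells in phenol red-free DMEM with 10% charcoal/dextran-treated FBS were transfected for 16 h with a GAL4-DBD/receptor-LBD fusion plasmid and a GAL4_UAS (5 copies, E1b TATA) luciferase reporter, 50 ng/well each. Cells were then given compound for 20 h, and luciferase activity was read from cell lysates by luminometer.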

[2] = target: T2, Progesterone receptor (Homo sapiens, UniProt P06401); assay: Inhibition of progesterone receptor mediated progesterone-induced alkaline phosphatase activity in human T47D cells; format: cell-based
T2 sequence (P06401 whole entry): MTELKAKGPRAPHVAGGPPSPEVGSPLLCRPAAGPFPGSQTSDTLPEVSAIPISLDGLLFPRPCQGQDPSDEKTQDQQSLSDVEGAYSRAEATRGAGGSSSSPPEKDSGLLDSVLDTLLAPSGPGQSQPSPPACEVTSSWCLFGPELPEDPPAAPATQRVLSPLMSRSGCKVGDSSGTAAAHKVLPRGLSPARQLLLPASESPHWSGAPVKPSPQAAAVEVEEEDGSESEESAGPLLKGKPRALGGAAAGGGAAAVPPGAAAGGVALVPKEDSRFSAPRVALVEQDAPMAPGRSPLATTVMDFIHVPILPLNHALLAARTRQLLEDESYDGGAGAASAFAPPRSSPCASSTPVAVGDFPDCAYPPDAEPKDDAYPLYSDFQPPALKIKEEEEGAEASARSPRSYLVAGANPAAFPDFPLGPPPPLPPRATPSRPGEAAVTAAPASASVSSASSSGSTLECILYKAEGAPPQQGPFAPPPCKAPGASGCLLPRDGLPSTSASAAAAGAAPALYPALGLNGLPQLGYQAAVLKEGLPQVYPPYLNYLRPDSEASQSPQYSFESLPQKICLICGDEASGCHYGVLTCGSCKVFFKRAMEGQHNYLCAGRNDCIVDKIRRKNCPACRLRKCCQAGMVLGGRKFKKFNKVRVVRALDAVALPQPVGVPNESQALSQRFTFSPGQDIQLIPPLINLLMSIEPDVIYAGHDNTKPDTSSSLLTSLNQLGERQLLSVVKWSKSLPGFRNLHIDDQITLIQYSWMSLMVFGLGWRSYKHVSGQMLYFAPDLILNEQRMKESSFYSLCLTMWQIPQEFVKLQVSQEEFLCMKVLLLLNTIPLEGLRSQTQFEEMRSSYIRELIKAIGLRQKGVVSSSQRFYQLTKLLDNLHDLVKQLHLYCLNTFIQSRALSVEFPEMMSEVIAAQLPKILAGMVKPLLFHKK

[3] = target: T3, Androgen receptor (Homo sapiens, UniProt P10275)
T3 sequence (P10275 whole entry): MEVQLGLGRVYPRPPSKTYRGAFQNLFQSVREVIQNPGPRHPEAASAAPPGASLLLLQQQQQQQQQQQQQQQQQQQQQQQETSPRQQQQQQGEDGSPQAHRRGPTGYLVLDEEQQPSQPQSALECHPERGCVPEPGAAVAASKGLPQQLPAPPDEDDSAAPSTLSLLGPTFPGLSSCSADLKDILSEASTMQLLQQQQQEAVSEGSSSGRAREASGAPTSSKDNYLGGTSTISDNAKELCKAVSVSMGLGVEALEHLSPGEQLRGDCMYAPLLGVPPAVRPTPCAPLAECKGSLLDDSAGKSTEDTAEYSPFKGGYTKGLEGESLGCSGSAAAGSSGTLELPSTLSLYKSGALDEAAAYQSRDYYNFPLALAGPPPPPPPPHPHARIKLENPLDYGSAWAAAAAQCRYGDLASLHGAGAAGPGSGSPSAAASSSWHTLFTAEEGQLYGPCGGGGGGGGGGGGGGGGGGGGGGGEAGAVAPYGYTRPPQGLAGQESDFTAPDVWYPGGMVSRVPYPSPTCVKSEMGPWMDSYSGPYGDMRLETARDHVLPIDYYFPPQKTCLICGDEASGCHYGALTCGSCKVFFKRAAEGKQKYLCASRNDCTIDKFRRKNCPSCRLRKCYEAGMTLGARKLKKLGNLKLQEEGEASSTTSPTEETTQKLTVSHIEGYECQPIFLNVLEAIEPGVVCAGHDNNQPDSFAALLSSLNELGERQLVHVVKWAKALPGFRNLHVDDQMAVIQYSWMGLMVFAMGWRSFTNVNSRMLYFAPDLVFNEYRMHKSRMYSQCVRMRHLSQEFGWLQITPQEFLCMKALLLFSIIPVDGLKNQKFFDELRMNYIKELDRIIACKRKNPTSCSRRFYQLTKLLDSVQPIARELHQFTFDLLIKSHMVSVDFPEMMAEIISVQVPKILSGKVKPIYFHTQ

Row | Compound | Activity [1] | IC50 [2] | IC50 [3]
1 | CC1(C)OCC(=O)Nc2ccc(-c3cc(F)cc(C#N)c3)cc21 | inactive | 25 nM | > 3000 nM
2 | N#Cc1cc(F)cc(-c2ccc3c(c2)C(c2ccco2)(c2ccco2)OCC(=O)N3)c1 | inactive | 13.3 nM | > 3000 nM
3 | CCC1(c2ccco2)OCC(=O)Nc2ccc(-c3cc(F)cc(C#N)c3)cc21 (centres undefined) | inactive | 11.8 nM | 690 nM
